Published values of several laboratories.
Protocols differ between the studies behind these lines.
Cell line: HepG2
Read-out: cell growth or viability

| Structure (SMILES) | technique | time | CC50 [µM] |
| --- | --- | --- | --- |
| CCCCCCNC[C@H](O)c1cc(Cl)cc2c1-c1ccc(Cl)cc1C2 |  | 48 h | 4.8 |
| NC1=CC2=NCCc3c[nH]c(c32)C1=O | MTT | 72 h | 0.1 |
| COCC(=O)N1CCC[C@H](C(=O)NCc2nc(-c3ccc(C#N)cc3)cs2)C1 | ATP luminescence | 96 h | > 50 |
| O=C1C(NCCc2c[nH]c3ccccc23)=CC2=NCCc3c[nH]c1c32 | MTT | 72 h | 4 |
| Cn1nc2c(=O)n(C3CC3)cnc2c1[C@](O)(c1cnc(C(F)(F)F)c(Cl)c1)C(F)(F)F | ATP luminescence |  | > 50 |
| COC(CNC1=CC2=NCCc3c[nH]c(c32)C1=O)c1c[nH]c2ccccc12 (stereo not drawn) | MTT | 72 h | 20 |
| CCCCCNC[C@@H](O)c1cc(Cl)cc2c1-c1ccc(Cl)cc1C2 |  | 48 h | 6 |
| COC1=CC2=[N+](C)CCc3c[nH]c(c32)C1=O | MTT | 72 h | 12.5 |
| Cn1nc2c(=O)n(C3CC3)ncc2c1[C@](O)(c1cnc(C(F)(F)F)c(Cl)c1)C(F)(F)F | ATP luminescence |  | 38 |
| O[C@@H](CN[C@@H](COCC1CC1)Cc1ccccc1)c1cc(Cl)cc2c1-c1ccc(Cl)cc1C2 |  | 48 h | 19.9 |
| COCC(=O)N1CCC[C@H](C(=O)NCc2nc(-c3ccc(OC)cc3)cs2)C1 | ATP luminescence | 96 h | > 50 |
| O[C@@H](CNCCCC(F)(F)F)c1cc(Cl)cc2c1-c1ccc(Cl)cc1C2 |  | 48 h | 13.8 |
| COCC(=O)N1CCC[C@H](C(=O)NCc2nc(-c3ccc(C)cc3)cs2)C1 | ATP luminescence | 96 h | > 50 |
| CCCCCCCNCC(O)c1cc(Cl)cc2c1-c1ccc(Cl)cc1C2 (racemic) |  | 48 h | 5.7 |
| COCC(=O)N1CCCC(C(=O)NCc2nc(-c3ccccc3)cs2)C1 (racemic) | ATP luminescence | 96 h | > 50 |
